Calls of active or inactive are those of the source. No cut-off for these calls is given here. Residues, ends and D or L forms follow the SMILES beside them.

These results are taken from ChEMBL document CHEMBL5038580 (J Med Chem, 2022).

One data set concerns Huh-7. The experiment in a line: Cytotoxicity against human Huh7 cells incubated for 48 hrs by CCK-8 assay. In kind it is functional. A digest of the protocol:
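Huh-7 cells (100 μL at 1 × 10^5 cells/mL) were preincubated 12 h at 37 °C, 5% CO2. Serially diluted peptide was added for 48 h, with a no-peptide blank and a Triton X-100 positive control. CCK-8 was added for 2 h and absorbance read at 450 nm. Three independent experiments, mean ± SD.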

For another data set, the system named is Mus musculus. Kind of data set: Antiviral activity against MERS-COV infected in BALB/c mouse at 0.023 mmol/kg, iv measured upto 12 hrs. In kind it is functional, organism-based. The note with it: time hrs <=12. A digest of the protocol: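 Peptide in PBS (pH 7.4) was given at 0.023 mmol/kg i.v. to three male BALB/c mice aged 8 weeks. Sera were tested in a 2 h S-mediated fusion assay with Huh-7 target cells. The serum dilution giving 50% fusion inhibition was calculated. Significance by Student's t test.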

The test system of data set [1] is SARS-CoV-2. Kind of data set: Antiviral activity against SARS-CoV-2 transfected in 293T cells assessed as inhibition of viral S protein mediated membrane fusion to 293T/ACE2 cells at 20 uM incubated for 24 hrs by fluorescence microscopy analysis. In kind it is functional, organism-based. The note with it: Severe acute respiratory syndrome coronavirus 2, HEK-293T. A digest of the protocol: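 Single-concentration screen at 20 μM. Effector 293T cells expressing S/EGFP (10^4) were added to ACE2-293T target cells (10^5/well) and co-incubated at 37 °C for 24 h. Fusion was scored by fluorescence microscopy from counts of fused and unfused cells.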

In data set [2] the test system is Human coronavirus OC43. Kind of data set: Antiviral activity against HCoV-OC43 assessed as inhibition of viral S-protein mediated cell-cell fusion in Huh7 cells preincubated for 30 mins followed by cell addition and measured after 24 hrs. Format: functional, cell-based. The note with it: Betacoronavirus 1, OC43, Huh-7. A digest of the protocol: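 Effector HEK293T cells were transfected with an OC43 spike/GFP plasmid and harvested after 36 h. They were preincubated with diluted peptides at 37 °C for 30 min, then co-incubated with Huh-7 target cells in the presence of trypsin for 24 h. Inhibition was calculated from counts of fused and unfused cells. Three independent experiments, mean ± SD.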

The test system of data set [3] is Human coronavirus OC43. Kind of data set: Antiviral activity against HCoV-OC43 assessed as reduction in viral infection preincubated for 30 mins followed by RD cells addition and measured after 3 days by CCK-8 assay. In kind it is functional. The note with it: Betacoronavirus 1, OC43, RD. An outline of the steps: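 HCoV-OC43 (100 TCID50) was mixed with diluted peptides for 30 min at 37 °C, then added to RD cells. After 3 days, cytopathic effect was read by CCK-8. Three independent experiments, mean ± SD.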

Data set [4] in a line: in vitro. The note with it: human, RD cells.
Data set [5] concerns Human immunodeficiency virus 1. Kind of data set: Antiviral activity against HIV 1 25710-2 subtype C assessed as inhibition of viral entry preincubated for 30 min followed by U87-CD4-[…] positive cells addition and culture medium replacement after 12 hrs post infection and measured after 48 hrs by luciferase assay. Particulars: Human immunodeficiency virus 1, 25710-2 subtype C. Format: functional, organism-based. An outline of the steps: (§1)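 U87 CD4+ CCR5+ cells (1 × 10^4/well) were seeded and grown for 12 h at 37 °C, 5% CO2. Diluted peptides were mixed with pseudovirus for 30 min at 37 °C and then put on the cells. Medium was replaced 12 h post-infection. Cells were lysed 48 h later and luciferase was read. Three independent experiments, mean ± SD.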

Data set [6] has as its system Human immunodeficiency virus 1. The experiment in a line: Antiviral activity against HIV 1 JRFL subtype B assessed as inhibition of viral entry preincubated for 30 min followed by U87-CD4-[…] positive cells addition and culture medium replacement after 12 hrs post infection and measured after 48 hrs by luciferase assay. In kind it is functional, organism-based. Particulars: Human immunodeficiency virus 1, JRFL subtype B. A digest of the protocol:
as §1

Data set [7] has as its system Human immunodeficiency virus 1. Kind of data set: Antiviral activity against HIV-1 IIIB assessed as inhibition of HIV-1 Env mediated cell-cell fusion in MT-2 cells preincubated for 30 mins followed by cell addition and measured after 2 hrs by calcein AM staining based fluorescence microscopy. Particulars: Human immunodeficiency virus 1, IIIB, MT2. Format: functional, organism-based. A digest of the protocol: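 H9/HIV-1 IIIB cells were labelled with Calcein AM for 30 min at 37 °C, washed, and resuspended in RPMI/10% FBS. They were incubated with diluted peptides for 30 min at 37 °C. MT-2 cells (1 × 10^5) were then added and cultured for 2 h at 37 °C. Fused cells were counted by fluorescence microscopy and IC50 was calculated. Three independent experiments.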

In data set [8] the test system is Human immunodeficiency virus 1. The experiment in a line: Antiviral activity against HIV 1 BaL(R5) incubated overnight by ELISA analysis. In kind it is functional, organism-based. The note with it: Human immunodeficiency virus 1, BaL(R5). A digest of the protocol:
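Peptides were diluted in FBS-free RPMI 1640 and mixed with 100 TCID50 HIV-1 BaL. CEMx174 5.25 M7 cells (10^4) were added and cultured overnight at 37 °C, then medium was changed to RPMI/10% FBS. After 6 more days, supernatants were lysed with 5% Triton X-100 and p24 was measured by ELISA. IC50 calculated from three independent experiments.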
A general note: In an ELISA, binding on a coated surface is turned into a signal by an enzyme label.

The test system of data set [9] is Human immunodeficiency virus 1. Kind of data set: Antiviral activity against HIV 1 IIIB([…]) incubated overnight by ELISA analysis. In kind it is functional, organism-based. An outline of the steps: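 Peptides were diluted in FBS-free RPMI 1640 and mixed with 100 TCID50 HIV-1 IIIB. MT-2 cells (10^4) were added and cultured overnight at 37 °C, then medium was changed to RPMI/10% FBS. After 3 more days, supernatants were lysed with 5% Triton X-100 and p24 was measured by ELISA. IC50 calculated from three independent experiments.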

Data set [10] relates to SARS-CoV-2. The experiment in a line: Antiviral activity against SARS-CoV-2 transfected in 293T cells assessed as inhibition of viral S protein mediated membrane fusion to 293T/ACE2 cells incubated for 24 hrs by fluorescence microscopy analysis. The note with it: Severe acute respiratory syndrome coronavirus 2, HEK-293T. Format: functional, organism-based, HEK293T. A digest of the protocol: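 Effector 293T cells were transfected with an S/EGFP plasmid for 48 h and collected in FBS-free DMEM. ACE2-293T target cells (10^5/well) were plated 6–8 h before fusion. Effector cells (10^4) were added with graded peptide dilutions and co-incubated at 37 °C for 24 h. Percent inhibition was calculated from fused and unfused cell counts under fluorescence microscopy.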

Data set [11] is described as follows: in vitro. The note with it: human, MT2 cells.

A word on the CC50: it is the concentration giving 50% cytotoxicity. A lower CC50 goes with harm at low concentration. On to `CC[C@H](C)[C@H](NC(=O)[C@H](Cc1ccc(O)cc1)NC(=O)[C@H](CO)NC(=O)[C@H](CCC(=O)O)NC(=O)[C@H](CCC(=O)O)NC(=O)[C@H](CC(C)C)NC(=O)[C@H](CCCCN)NC(=O)[C@H](CCCCN)NC(=O)[C@@H](NC(=O)[C@@H](NC(=O)[C@H](CCC(=O)O)NC(=O)[C@H](CCC(=O)O)NC(=O)[C@H](CC(C)C)NC(=O)[C@H](CCCCN)NC(=O)[C@H](CCCCN)NC(=O)[C@H](CCSC)NC(=O)[C@H](CCC(=O)O)NC(=O)[C@H](Cc1ccc(O)cc1)NC(=O)[C@H](CCC(=O)O)NC(=O)[C@H](CC(C)C)NC(=O)[C@H](CC(=O)O)NC(=O)[C@H](CC(C)C)NC(=O)[C@H](CC(C)C)NC(=O)[C@@H](NC(=O)[C@@H](NC(=O)[C@H](CC(N)=O)NC(=O)[C@@H](NC(=O)[C@H](CCC(N)=O)NC(=O)[C@@H](NC(=O)[C@H](CC(C)C)NC(=O)[C@H](CO)NC(C)=O)[C@@H](C)O)[C@@H](C)CC)[C@@H](C)O)[C@@H](C)O)C(C)C)C(C)C)C(=O)N[C@@H](CC(=O)O)C(=O)N[C@@H](CC(C)C)C(=O)N[C@@H](CCCCN)C(=O)N[C@@H](CCC(=O)O)C(=O)N[C@@H](CC(C)C)C(N)=O`, for which the CC50 with Huh-7 is above 50000 nM. Also, the result in the data set with Mus musculus was Active.
As a reminder, the IC50 is the midpoint of a concentration-inhibition curve. For `CC[C@H](C)[C@H](NC(=O)[C@H](C)NC(=O)[C@H](CCC(=O)O)NC(=O)[C@H](CCC(=O)O)NC(=O)[C@H](CC(C)C)NC(=O)[C@H](CCCCN)NC(=O)[C@H](CCCCN)NC(=O)[C@H](CCSC)NC(=O)[C@H](CCC(=O)O)NC(=O)[C@H](Cc1ccc(O)cc1)NC(=O)[C@H](CCC(=O)O)NC(=O)[C@H](CC(C)C)NC(=O)[C@H](CC(=O)O)NC(=O)[C@H](CC(C)C)NC(=O)[C@H](Cc1ccccc1)NC(=O)[C@@H](NC(=O)[C@@H](NC(=O)[C@H](CC(N)=O)NC(=O)[C@@H](NC(=O)[C@H](CCC(N)=O)NC(=O)[C@H](CC(=O)O)NC(=O)[C@H](CC(C)C)NC(=O)[C@H](CO)NC(C)=O)[C@@H](C)CC)C(C)C)[C@@H](C)O)C(=O)N[C@@H](CCCCN)C(=O)N[C@@H](CCCCN)C(=O)N[C@@H](CC(C)C)C(=O)N[C@@H](CCC(=O)O)C(=O)N[C@@H](CCC(=O)O)C(=O)N[C@@H](CO)C(=O)N[C@@H](Cc1ccc(O)cc1)C(=O)N[C@H](C(=O)N[C@@H](CC(=O)O)C(=O)N[C@@H](CC(C)C)C(=O)N[C@@H](CCCCN)C(=O)N[C@@H](CCC(=O)O)C(=O)N[C@@H](CC(C)C)C(N)=O)[C@@H](C)CC`, the result in the data set on SARS-CoV-2 [1] was Active. Also, the values for the IC50 in the data set on Human coronavirus OC43 [2] and in the data set on Human coronavirus OC43 [3] were 280 nM and 970 nM, respectively. Moreover, in “in vitro [4]”, the cytotoxic concentration (CC50) at 48 h was above 40000 nM.
As to `CC[C@H](C)[C@H](NC(C)=O)C(=O)N[C@@H](CCC(=O)O)C(=O)N[C@@H](CCC(=O)O)C(=O)N[C@H](C(=O)N[C@H](C(=O)N[C@@H](CCCCN)C(=O)N[C@@H](CCCCN)C(=O)N[C@H](C(=O)N[C@@H](Cc1c[nH]cn1)C(=O)N[C@@H](Cc1c[nH]cn1)C(=O)N[C@H](C(=O)N[C@@H](CCC(=O)O)C(=O)N[C@@H](CCCNC(=N)N)C(=O)N[C@@H](C)C(=O)N[C@H](C(=O)N[C@@H](CCC(=O)O)C(=O)N[C@@H](C)C(=O)N[C@@H](CCC(N)=O)C(=O)N[C@@H](CCC(N)=O)C(=O)N[C@@H](CCCCN)C(=O)N[C@@H](CC(C)C)C(=O)N[C@@H](CC(C)C)C(=O)N[C@@H](CCC(N)=O)C(=O)N[C@@H](CC(C)C)C(=O)N[C@H](C(=O)N[C@H](C(=O)N[C@@H](Cc1c[nH]c2ccccc12)C(=O)NCC(=O)N[C@H](C(=O)N[C@@H](CCCCN)C(=O)N[C@@H](CCC(N)=O)C(=O)N[C@@H](CC(C)C)C(=O)N[C@@H](CCC(N)=O)C(=O)N[C@@H](C)C(=O)N[C@@H](CCCNC(=N)N)C(=O)N[C@H](C(=O)N[C@@H](CC(C)C)C(N)=O)[C@@H](C)CC)[C@@H](C)CC)C(C)C)[C@@H](C)O)[C@@H](C)CC)[C@@H](C)CC)[C@@H](C)CC)C(C)C)[C@@H](C)CC` (Ac-IEEIVKKIHHIERAIEAQQKLLQLTVWGIKQLQARIL-NH2), the IC50 in data set [5] was 298 nM; in [6] it was 353 nM; in data set [7], 472 nM; in data set [8] it was 176 nM; in [9] it was 18.5 nM; with SARS-CoV-2 [10] it was above 20000 nM. Further, the IC50 with Human coronavirus OC43 [2] and in the data set on Human coronavirus OC43 [3] was above 20000 nM each time.
enfuvirtide: the IC50 in data set [5] was 11.5 nM; in data set [6], 7.86 nM; in [7], 24 nM; in [8], 1.58 nM; in [9], 17.8 nM. In the data set “in vitro [11]”, this compound returned a CC50 at 48 h above 10000 nM.
